Laboratory results as given in ChEMBL document CHEMBL1152454, “Novel plasmid-mediated 16S rRNA m1A1408 methyltransferase, NpmA, found in a clinically isolated Escherichia coli strain resistant to structurally diverse aminoglycosides” (2007).
Converted amounts (≈) assume the structure as drawn. The source made the active and inactive calls. No cut-off for these calls is given here.

Tests used:
Escherichia coli [1] = assay: Antibacterial activity against Escherichia coli isolate ARS3 carrying pARS3 by agar dilution method; format: functional
Outline: (§1)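 Minimal inhibitory concentration (MIC) by agar dilution on Mueller-Hinton agar, following the CLSI protocol. Strains were routinely grown in LB broth at 37°C with shaking.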

Escherichia coli [2] = assay: Antibacterial activity against Escherichia coli CSH-2 carrying Escherichia coli ARS3 pARS3 by agar dilution method; format: functional; outline: as §1
Escherichia coli [3] = assay: Antibacterial activity against Escherichia coli CSH-2 by agar dilution method; format: functional; outline: as §1
Escherichia coli [4] = assay: Antibacterial activity against Escherichia coli JM109 carrying pMCL-BE by agar dilution method; format: functional; outline: as §1
Escherichia coli [5] = assay: Antibacterial activity against Escherichia coli JM109 carrying pMCL210 by agar dilution method; format: functional; outline: as §1
Escherichia coli [6] = assay: Antibacterial activity against Escherichia coli (DE3)pLysS carrying pCold-IV by microdilution susceptibility test; format: functional
Escherichia coli [7] = assay: Antibacterial activity against Escherichia coli (DE3)pLysS carrying pCold-NpmA by microdilution susceptibility test; format: functional
Nucleic Acid [8] = assay: Binding affinity to 16S rRNA G1494(N7) position in wild type Escherichia coli JM109 30S sunit at 100 uM by footprint assay; format: nucleic-acid assay
Outline: (§2)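 Aminoglycoside (1–1,000 μM final) was added, 37°C 30 min, then ice 10 min. DMS modification followed at 37°C for 10 min, then quench and rRNA extraction. G1494 protection was read by primer extension.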

Nucleic Acid [9] = assay: Binding affinity to 16S rRNA G1494(N7) position in wild type Escherichia coli JM109 30S sunit at 1000 uM by footprint assay; format: nucleic-acid assay; outline: as §2
Nucleic Acid [10] = assay: Binding affinity to 16S rRNA G1494(N7) position in A1408-methylated Escherichia coli JM109 30S sunit at 100 uM by footprint assay; format: nucleic-acid assay; outline: as §2
Nucleic Acid [11] = assay: Binding affinity to 16S rRNA G1494(N7) position in A1408-methylated Escherichia coli JM109 30S sunit at 1000 uM by footprint assay; format: nucleic-acid assay; outline: as §2
Nucleic Acid [12] = assay: Binding affinity to 16S rRNA G1494(N7) position in A1408-methylated Escherichia coli JM109 30S sunit by footprint assay; format: nucleic-acid assay
Outline: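 Aminoglycoside added (final 1 μM to 1,000 μM) for 30 min at 37°C, then 10 min on ice. DMS probing for 10 min at 37°C. The G1494 footprint was read by reverse-transcriptase primer extension.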

Molecule	MIC (Escherichia coli [1]) [µg/mL]	MIC (Escherichia coli [2]) [µg/mL]	MIC (Escherichia coli [3]) [µg/mL]	MIC (Escherichia coli [4]) [µg/mL]	MIC (Escherichia coli [5]) [µg/mL]	MIC (Escherichia coli [6]) [µg/mL]	MIC (Escherichia coli [7]) [µg/mL]	Activity (Nucleic Acid [8])	Activity (Nucleic Acid [9])	Activity (Nucleic Acid [10])	Activity (Nucleic Acid [11])	Activity (Nucleic Acid [12])
CN[C@H]1C[C@@H](N)[C@H](O)[C@@H](O[C@@H]2O[C@H](CO)[C@H](O)[C@H]3O[C@@]4(O[C@H]23)O[C@H]([C@H](N)CO)[C@H](O)[C@H](O)[C@H]4O)[C@@H]1O	128 (≈ 243 µM)	16 (≈ 30.3 µM)	16 (≈ 30.3 µM)	32 (≈ 60.7 µM)	32 (≈ 60.7 µM)	–	–	–	–	–	–	–
NCC[C@H](O)C(=O)N[C@@H]1C[C@H](N)[C@@H](O[C@H]2O[C@H](CN)[C@@H](O)[C@H](O)[C@H]2O)[C@H](O)[C@H]1O[C@H]1O[C@H](CO)[C@@H](O)[C@H](N)[C@H]1O [AMIKACIN]	256 (≈ 437 µM)	16 (≈ 27.3 µM)	0.13 (≈ 0.222 µM)	32 (≈ 54.6 µM)	0.5 (≈ 0.854 µM)	–	–	–	–	–	–	–
CN[C@@H]1[C@@H](O[C@H]2O[C@H](CO)[C@@H](N)[C@H](O)[C@H]2O)OC2C[C@@H](N)[C@@H](O[C@H]3[C@H](O)[C@@H](O)[C@H](N)C[C@@H]3N)OC2[C@@H]1O (stereo not given in full) [APRAMYCIN]	> 256	> 256	1 (≈ 1.85 µM)	> 256	2 (≈ 3.71 µM)	3.9 (≈ 7.23 µM)	> 1000	–	–	–	–	–
NCC[C@H](O)C(=O)N[C@@H]1C[C@H](N)[C@@H](O[C@H]2O[C@H](CN)CC[C@H]2N)[C@H](O)[C@H]1O[C@H]1O[C@H](CO)[C@@H](O)[C@H](N)[C@H]1O [ARBEKACIN]	64 (≈ 116 µM)	4 (≈ 7.24 µM)	0.13 (≈ 0.235 µM)	4 (≈ 7.24 µM)	0.25 (≈ 0.452 µM)	–	–	–	–	–	–	–
NC[C@@H]1CC[C@@H](N)[C@@H](O[C@H]2[C@H](O)[C@@H](O[C@H]3O[C@H](CO)[C@@H](O)[C@H](N)[C@H]3O)[C@H](N)C[C@@H]2N)O1 [DIBEKACIN]	> 256	128 (≈ 283 µM)	0.13 (≈ 0.288 µM)	128 (≈ 283 µM)	0.25 (≈ 0.554 µM)	–	–	–	–	–	–	–
NC[C@@H]1O[C@H](O[C@H]2[C@@H](O)[C@H](O[C@@H]3[C@@H](O)[C@H](N)C[C@H](N)[C@H]3O[C@H]3O[C@H](CN)[C@@H](O)[C@H](O)[C@H]3N)O[C@@H]2CO)[C@H](N)[C@@H](O)[C@@H]1O [FRAMYCETIN]	> 256	64 (≈ 104 µM)	0.13 (≈ 0.212 µM)	64 (≈ 104 µM)	0.25 (≈ 0.407 µM)	–	–	Active	Active	inactive	inactive	–
CN[C@@H]1[C@@H](O)[C@@H](O[C@@H]2[C@@H](O)[C@H](O[C@H]3O[C@H](CN)[C@@H](O)[C@H](O)[C@H]3O)[C@@H](N)C[C@H]2NC(=O)[C@@H](O)CN)OC[C@]1(C)O [ISEPAMICIN]	> 256	64 (≈ 112 µM)	0.13 (≈ 0.228 µM)	128 (≈ 225 µM)	0.13 (≈ 0.228 µM)	–	–	–	–	–	–	–
NC[C@H]1O[C@H](O[C@H]2[C@H](O)[C@@H](O[C@H]3O[C@H](CO)[C@@H](O)[C@H](N)[C@H]3O)[C@H](N)C[C@@H]2N)[C@H](O)[C@@H](O)[C@@H]1O [KANAMYCIN]	> 256	> 256	0.25 (≈ 0.516 µM)	> 256	0.5 (≈ 1.03 µM)	–	–	–	–	–	–	–
NC[C@@H]1O[C@H](O[C@H]2[C@@H](O)[C@H](O[C@@H]3[C@@H](O)[C@H](N)C[C@H](N)[C@H]3O[C@H]3O[C@H](CO)[C@@H](O)C[C@H]3N)O[C@@H]2CO)[C@H](N)[C@@H](O)[C@@H]1O[C@H]1O[C@H](CO)[C@@H](O)[C@H](O)[C@@H]1O [LIVIDOMYCIN]	256 (≈ 336 µM)	16 (≈ 21 µM)	0.5 (≈ 0.656 µM)	32 (≈ 42 µM)	2 (≈ 2.63 µM)	–	–	–	–	–	–	–
CCN[C@@H]1C[C@H](N)[C@@H](O[C@H]2OC(CN)=CC[C@H]2N)[C@H](O)[C@H]1O[C@H]1OC[C@](C)(O)[C@H](NC)[C@H]1O [NETILMICIN]	> 256	> 256	≤ 0.06	> 256	0.13 (≈ 0.273 µM)	–	–	–	–	–	–	–
NC[C@@H]1O[C@H](O[C@H]2[C@@H](O)[C@H](O[C@@H]3[C@@H](O)[C@H](N)C[C@H](N)[C@H]3O[C@H]3O[C@H](CO)[C@@H](O)[C@H](O)[C@H]3N)O[C@@H]2CO)[C@H](N)[C@@H](O)[C@@H]1O [PAROMOMYCIN]	64 (≈ 104 µM)	4 (≈ 6.5 µM)	0.5 (≈ 0.812 µM)	4 (≈ 6.5 µM)	1 (≈ 1.62 µM)	–	–	–	–	–	–	–
NC[C@H]1O[C@H](O[C@H]2[C@H](O[C@@H]3O[C@H](CO)[C@@H](O)[C@H]3O)[C@@H](O)[C@H](N)C[C@@H]2N)[C@H](N)[C@@H](O)[C@@H]1O [RIBOSTAMYCIN]	> 256	> 256	0.25 (≈ 0.55 µM)	> 256	0.5 (≈ 1.1 µM)	–	–	Active	Active	inactive	inactive	–
CN[C@@H]1[C@@H](O)[C@@H](O[C@@H]2[C@@H](O)[C@H](O[C@H]3OC(CN)=CC[C@H]3N)[C@@H](N)C[C@H]2N)OC[C@]1(C)O [SISOMICIN]	> 256	> 256	≤ 0.06	256 (≈ 572 µM)	0.13 (≈ 0.29 µM)	–	–	–	–	–	–	–
CN[C@@H]1[C@H](O)[C@H](NC)[C@H]2O[C@@]3(O)C(=O)C[C@@H](C)O[C@H]3O[C@@H]2[C@H]1O [SPECTINOMYCIN]	> 256	> 256	16 (≈ 48.1 µM)	16 (≈ 48.1 µM)	16 (≈ 48.1 µM)	–	–	–	–	–	–	–
CN[C@@H]1[C@H](O[C@H]2[C@H](O[C@H]3[C@H](O)[C@@H](O)[C@H](N=C(N)N)[C@@H](O)[C@@H]3N=C(N)N)O[C@@H](C)[C@]2(O)C=O)O[C@@H](CO)[C@H](O)[C@H]1O [STREPTOMYCIN]	128 (≈ 220 µM)	32 (≈ 55 µM)	1 (≈ 1.72 µM)	1 (≈ 1.72 µM)	1 (≈ 1.72 µM)	–	–	–	–	–	–	–
NC[C@H]1O[C@H](O[C@H]2[C@H](O)[C@@H](O[C@H]3O[C@H](CO)[C@@H](O)[C@H](N)[C@H]3O)[C@H](N)C[C@@H]2N)[C@H](N)C[C@@H]1O [TOBRAMYCIN]	> 256	128 (≈ 274 µM)	≤ 0.06	128 (≈ 274 µM)	0.13 (≈ 0.278 µM)	–	–	–	–	–	–	–
GENTAMICIN	> 256	128	< 0.06	16	0.13	–	–	Active	Active	inactive	inactive	Dose-dependent effect
